These results are taken from ChEMBL document CHEMBL1153591, “Exploring bis-(indolyl)methane moiety as an alternative and innovative CAP group in the design of histone deacetylase (HDAC) inhibitors” (Bioorg Med Chem Lett, 2009).

The subject of test [1] is HCT-116. Kind of test: Cytotoxicity against human HCT116 cells after 24 hrs by sulforhodamine B assay. The conditions noted are these: HCT-116, 24 h. It counts as functional, cell-based. Background: Sulforhodamine B stains cellular protein and so reports cell mass.
Test [2] has as its system NCI-H460. The experiment in a line: Cytotoxicity against human H460 cells after 24 hrs by sulforhodamine B assay. The format is functional, cell-based. The conditions noted are these: NCI-H460, 24 h.
Test [3] concerns the target T1, Polyamine deacetylase HDAC10 (Homo sapiens, UniProt Q969S8).
T1 sequence (Q969S8 whole entry): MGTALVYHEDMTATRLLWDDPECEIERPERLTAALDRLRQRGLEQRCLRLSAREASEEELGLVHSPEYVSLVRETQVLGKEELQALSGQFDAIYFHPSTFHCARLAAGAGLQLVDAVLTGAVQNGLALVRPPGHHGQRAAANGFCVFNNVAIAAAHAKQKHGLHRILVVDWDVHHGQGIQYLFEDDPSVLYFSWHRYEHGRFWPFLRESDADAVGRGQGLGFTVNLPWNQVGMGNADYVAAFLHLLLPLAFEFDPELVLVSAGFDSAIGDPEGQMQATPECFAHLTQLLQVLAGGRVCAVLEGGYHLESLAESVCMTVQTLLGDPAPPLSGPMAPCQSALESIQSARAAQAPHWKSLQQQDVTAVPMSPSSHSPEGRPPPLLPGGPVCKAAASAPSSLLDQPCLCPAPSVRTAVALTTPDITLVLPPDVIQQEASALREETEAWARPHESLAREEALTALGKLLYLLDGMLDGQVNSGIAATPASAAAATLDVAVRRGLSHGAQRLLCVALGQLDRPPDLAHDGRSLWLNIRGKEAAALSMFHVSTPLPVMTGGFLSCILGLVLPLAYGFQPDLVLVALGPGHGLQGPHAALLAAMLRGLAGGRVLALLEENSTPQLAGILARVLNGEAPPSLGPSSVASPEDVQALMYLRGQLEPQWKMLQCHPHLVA
The experiment in a line: Inhibition of human HDAC10 by fluorimetry. In a few lines:
(§1)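 Each purified single HDAC isoform incubated with fluorogenic substrate, a p53 fragment (residues […], Arg-His-Lys-Lys(Ac)) carrying an ε-acetylated lysine; deacetylation releases fluorophore, read by fluorimeter. Compounds tested as 10 doses, 1:3 serial dilution starting from 50 µM solution. IC50 from dose-response inhibition curves; trichostatin A as reference compound.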

In test [4] the target is Histone deacetylase 9 (Homo sapiens, UniProt Q9UKV0). The experiment in a line: Inhibition of human HDAC9 by fluorimetry. The method in brief: as §1
Sequence of Histone deacetylase 9 (Q9UKV0 whole entry): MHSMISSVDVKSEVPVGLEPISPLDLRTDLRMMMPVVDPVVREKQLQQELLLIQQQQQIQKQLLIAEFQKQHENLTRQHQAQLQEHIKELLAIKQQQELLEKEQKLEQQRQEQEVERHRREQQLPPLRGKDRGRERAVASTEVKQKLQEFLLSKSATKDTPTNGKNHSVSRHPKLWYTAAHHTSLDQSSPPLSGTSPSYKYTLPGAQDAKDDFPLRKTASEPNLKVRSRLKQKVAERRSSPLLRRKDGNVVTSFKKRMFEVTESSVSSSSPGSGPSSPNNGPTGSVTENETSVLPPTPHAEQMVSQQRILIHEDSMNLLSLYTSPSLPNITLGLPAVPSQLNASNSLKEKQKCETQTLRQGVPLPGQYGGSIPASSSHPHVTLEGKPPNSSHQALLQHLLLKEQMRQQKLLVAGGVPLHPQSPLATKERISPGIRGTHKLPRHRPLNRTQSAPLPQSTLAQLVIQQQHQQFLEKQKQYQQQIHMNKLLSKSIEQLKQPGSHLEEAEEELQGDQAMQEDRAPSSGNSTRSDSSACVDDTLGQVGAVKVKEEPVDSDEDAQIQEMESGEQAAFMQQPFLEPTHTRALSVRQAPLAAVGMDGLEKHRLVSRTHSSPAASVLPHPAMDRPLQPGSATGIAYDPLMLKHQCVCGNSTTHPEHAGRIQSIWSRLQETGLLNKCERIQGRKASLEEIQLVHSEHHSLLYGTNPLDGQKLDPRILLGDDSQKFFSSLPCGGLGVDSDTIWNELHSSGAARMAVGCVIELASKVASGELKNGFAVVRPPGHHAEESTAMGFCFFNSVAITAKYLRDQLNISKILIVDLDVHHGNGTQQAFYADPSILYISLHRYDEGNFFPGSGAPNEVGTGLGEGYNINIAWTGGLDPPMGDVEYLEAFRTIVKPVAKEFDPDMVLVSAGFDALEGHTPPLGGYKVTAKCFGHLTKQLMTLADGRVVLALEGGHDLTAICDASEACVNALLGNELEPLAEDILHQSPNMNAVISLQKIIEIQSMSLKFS
Test [5] has as its target Histone deacetylase 5 (Homo sapiens, UniProt Q9UQL6). Kind of test: Inhibition of human HDAC5 by fluorimetry. The method in brief:
as §1

The target of test [6] is Histone deacetylase 3 (Homo sapiens, UniProt O15379). Kind of test: Inhibition of human HDAC3 by fluorimetry. The method in brief:
as §1

Test [7] concerns the target T2, Histone deacetylase 11 (Homo sapiens, UniProt Q96DB2).
T2 sequence (Q96DB2 whole entry): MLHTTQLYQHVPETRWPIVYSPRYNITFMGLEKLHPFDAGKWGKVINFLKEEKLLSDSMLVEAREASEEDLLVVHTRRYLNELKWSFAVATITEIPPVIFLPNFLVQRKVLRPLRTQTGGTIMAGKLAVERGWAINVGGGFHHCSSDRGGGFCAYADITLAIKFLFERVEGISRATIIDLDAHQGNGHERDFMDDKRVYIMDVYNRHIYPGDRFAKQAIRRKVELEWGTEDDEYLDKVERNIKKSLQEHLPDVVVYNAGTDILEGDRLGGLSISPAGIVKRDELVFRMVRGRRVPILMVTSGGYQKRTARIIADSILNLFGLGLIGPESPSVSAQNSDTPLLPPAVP
Kind of test: Inhibition of human HDAC11 by fluorimetry. In a few lines: as §1

Test [8] concerns the target Histone deacetylase 2 (Homo sapiens, UniProt Q92769). The experiment in a line: Inhibition of human HDAC2 by fluorimetry. The method in brief: as §1
Test [9] addresses T3, Histone deacetylase 8 (Homo sapiens, UniProt Q9BY41).
T3 sequence (Q9BY41 whole entry): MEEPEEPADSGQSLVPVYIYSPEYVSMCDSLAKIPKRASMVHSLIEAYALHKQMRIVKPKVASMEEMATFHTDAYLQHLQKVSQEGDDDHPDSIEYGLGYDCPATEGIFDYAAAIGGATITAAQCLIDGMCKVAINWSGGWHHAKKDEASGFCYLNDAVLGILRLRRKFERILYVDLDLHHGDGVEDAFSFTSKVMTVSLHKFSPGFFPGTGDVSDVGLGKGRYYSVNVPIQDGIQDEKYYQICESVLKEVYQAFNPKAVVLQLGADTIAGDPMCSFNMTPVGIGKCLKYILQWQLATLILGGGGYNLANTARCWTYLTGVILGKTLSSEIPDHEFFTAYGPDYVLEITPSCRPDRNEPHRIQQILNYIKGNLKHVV
Kind of test: Inhibition of human HDAC8 by fluorimetry. In a few lines:
as §1

In test [10] the target is Histone deacetylase 4 (Homo sapiens, UniProt P56524). Kind of test: Inhibition of human HDAC4 by fluorimetry. In a few lines: as §1
Sequence of Histone deacetylase 4 (P56524 whole entry): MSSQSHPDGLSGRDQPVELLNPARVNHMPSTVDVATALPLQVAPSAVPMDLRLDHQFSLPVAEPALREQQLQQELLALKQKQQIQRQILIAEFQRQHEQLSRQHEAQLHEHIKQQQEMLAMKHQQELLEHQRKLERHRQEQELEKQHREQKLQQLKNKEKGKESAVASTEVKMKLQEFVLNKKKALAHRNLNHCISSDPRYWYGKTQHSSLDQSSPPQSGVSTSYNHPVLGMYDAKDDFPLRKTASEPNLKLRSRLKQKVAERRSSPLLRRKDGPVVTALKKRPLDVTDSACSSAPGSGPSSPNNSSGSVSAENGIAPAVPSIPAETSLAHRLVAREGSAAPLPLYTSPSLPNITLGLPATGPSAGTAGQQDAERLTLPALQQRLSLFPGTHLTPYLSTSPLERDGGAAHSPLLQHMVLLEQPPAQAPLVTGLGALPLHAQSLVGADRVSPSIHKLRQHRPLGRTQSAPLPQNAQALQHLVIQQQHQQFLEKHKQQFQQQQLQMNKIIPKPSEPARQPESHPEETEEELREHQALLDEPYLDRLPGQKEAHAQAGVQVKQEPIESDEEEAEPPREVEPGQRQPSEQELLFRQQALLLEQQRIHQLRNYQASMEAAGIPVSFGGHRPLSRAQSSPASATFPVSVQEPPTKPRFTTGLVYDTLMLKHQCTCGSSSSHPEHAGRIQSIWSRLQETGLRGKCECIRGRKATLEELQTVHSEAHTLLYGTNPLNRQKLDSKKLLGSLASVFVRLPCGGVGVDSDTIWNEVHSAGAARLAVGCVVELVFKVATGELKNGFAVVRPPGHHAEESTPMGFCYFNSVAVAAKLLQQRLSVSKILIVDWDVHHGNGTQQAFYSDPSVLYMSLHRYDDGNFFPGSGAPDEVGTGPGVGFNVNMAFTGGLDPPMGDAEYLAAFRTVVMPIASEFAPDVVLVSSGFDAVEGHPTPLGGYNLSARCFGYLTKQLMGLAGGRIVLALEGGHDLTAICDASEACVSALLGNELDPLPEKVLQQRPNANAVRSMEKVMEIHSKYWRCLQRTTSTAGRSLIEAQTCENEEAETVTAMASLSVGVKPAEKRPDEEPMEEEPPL
Test [11] concerns the target Histone deacetylase 1 (Homo sapiens, UniProt Q13547). The experiment in a line: Inhibition of human HDAC1 by fluorimetry. In a few lines: as §1
Test [12] deals with T4, Protein deacetylase HDAC6 (Homo sapiens, UniProt Q9UBN7).
T4 sequence (Q9UBN7 whole entry): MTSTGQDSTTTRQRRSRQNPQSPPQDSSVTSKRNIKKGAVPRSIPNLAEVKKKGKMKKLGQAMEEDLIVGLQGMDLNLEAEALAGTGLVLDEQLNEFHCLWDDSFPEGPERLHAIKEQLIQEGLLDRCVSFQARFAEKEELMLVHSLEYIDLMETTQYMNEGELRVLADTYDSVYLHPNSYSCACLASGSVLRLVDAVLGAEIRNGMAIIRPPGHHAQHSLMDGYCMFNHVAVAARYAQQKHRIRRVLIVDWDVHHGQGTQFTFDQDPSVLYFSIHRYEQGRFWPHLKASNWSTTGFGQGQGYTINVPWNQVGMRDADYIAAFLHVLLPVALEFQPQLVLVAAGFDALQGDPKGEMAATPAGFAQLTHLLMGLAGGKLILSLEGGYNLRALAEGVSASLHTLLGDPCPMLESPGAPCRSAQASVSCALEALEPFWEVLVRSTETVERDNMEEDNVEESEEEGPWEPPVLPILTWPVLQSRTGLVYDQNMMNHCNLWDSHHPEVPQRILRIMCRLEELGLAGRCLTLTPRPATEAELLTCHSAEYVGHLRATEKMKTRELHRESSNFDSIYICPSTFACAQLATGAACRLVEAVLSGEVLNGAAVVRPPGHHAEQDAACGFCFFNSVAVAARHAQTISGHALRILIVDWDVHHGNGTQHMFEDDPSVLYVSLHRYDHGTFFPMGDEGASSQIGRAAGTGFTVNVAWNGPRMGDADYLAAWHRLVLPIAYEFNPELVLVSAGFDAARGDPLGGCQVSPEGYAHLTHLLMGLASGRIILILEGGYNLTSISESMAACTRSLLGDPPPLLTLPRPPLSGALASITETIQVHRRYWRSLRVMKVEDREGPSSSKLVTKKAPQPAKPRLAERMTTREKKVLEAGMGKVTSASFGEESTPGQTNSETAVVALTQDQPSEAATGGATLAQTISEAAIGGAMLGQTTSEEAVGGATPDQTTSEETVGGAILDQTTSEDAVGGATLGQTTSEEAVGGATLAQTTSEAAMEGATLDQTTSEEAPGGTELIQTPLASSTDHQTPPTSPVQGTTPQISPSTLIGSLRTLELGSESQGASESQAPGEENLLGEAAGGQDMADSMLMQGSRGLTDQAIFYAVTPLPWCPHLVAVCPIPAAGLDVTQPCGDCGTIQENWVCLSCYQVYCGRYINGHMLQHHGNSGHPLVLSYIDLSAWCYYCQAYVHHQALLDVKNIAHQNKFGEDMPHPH
Kind of test: Inhibition of human HDAC6 by fluorimetry. In a few lines: as §1

Sequence of Histone deacetylase 2 (Q92769 whole entry): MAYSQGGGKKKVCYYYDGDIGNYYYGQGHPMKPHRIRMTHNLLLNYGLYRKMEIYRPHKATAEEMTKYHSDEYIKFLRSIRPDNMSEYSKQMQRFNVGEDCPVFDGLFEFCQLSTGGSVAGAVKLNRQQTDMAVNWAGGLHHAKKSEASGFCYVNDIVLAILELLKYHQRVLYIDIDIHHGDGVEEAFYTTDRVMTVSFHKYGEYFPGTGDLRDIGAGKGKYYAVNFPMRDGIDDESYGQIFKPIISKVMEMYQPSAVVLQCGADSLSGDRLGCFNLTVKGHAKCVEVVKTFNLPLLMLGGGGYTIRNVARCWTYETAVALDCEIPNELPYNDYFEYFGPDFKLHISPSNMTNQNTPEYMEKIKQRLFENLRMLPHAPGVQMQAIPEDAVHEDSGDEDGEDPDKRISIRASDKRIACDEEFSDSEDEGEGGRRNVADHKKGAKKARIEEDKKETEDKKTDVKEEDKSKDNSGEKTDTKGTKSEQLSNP
Sequence of Histone deacetylase 3 (O15379 whole entry): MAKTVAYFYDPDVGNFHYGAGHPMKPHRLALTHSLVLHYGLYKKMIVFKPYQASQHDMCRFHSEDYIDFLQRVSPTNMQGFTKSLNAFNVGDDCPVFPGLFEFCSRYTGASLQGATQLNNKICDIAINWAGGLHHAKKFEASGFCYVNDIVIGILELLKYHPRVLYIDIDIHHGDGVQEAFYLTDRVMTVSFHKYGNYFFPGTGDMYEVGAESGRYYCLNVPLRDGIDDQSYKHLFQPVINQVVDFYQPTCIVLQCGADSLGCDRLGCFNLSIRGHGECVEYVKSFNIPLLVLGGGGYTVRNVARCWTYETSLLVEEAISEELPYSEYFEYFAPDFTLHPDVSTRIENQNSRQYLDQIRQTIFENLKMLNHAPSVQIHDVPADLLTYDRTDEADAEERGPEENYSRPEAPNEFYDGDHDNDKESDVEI
Sequence of Histone deacetylase 1 (Q13547 whole entry): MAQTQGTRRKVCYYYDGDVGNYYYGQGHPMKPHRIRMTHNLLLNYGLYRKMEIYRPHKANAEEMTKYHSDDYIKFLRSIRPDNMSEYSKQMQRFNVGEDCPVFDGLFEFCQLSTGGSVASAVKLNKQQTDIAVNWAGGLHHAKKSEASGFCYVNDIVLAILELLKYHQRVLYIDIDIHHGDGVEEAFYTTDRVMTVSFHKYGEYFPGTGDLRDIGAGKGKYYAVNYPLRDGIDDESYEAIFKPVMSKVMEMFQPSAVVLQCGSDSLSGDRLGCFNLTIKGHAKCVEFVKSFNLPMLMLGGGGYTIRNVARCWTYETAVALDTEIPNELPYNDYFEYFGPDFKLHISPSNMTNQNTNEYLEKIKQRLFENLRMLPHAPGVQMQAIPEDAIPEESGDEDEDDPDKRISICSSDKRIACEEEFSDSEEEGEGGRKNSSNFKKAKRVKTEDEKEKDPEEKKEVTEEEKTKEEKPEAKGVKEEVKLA
Sequence of Histone deacetylase 5 (Q9UQL6 whole entry): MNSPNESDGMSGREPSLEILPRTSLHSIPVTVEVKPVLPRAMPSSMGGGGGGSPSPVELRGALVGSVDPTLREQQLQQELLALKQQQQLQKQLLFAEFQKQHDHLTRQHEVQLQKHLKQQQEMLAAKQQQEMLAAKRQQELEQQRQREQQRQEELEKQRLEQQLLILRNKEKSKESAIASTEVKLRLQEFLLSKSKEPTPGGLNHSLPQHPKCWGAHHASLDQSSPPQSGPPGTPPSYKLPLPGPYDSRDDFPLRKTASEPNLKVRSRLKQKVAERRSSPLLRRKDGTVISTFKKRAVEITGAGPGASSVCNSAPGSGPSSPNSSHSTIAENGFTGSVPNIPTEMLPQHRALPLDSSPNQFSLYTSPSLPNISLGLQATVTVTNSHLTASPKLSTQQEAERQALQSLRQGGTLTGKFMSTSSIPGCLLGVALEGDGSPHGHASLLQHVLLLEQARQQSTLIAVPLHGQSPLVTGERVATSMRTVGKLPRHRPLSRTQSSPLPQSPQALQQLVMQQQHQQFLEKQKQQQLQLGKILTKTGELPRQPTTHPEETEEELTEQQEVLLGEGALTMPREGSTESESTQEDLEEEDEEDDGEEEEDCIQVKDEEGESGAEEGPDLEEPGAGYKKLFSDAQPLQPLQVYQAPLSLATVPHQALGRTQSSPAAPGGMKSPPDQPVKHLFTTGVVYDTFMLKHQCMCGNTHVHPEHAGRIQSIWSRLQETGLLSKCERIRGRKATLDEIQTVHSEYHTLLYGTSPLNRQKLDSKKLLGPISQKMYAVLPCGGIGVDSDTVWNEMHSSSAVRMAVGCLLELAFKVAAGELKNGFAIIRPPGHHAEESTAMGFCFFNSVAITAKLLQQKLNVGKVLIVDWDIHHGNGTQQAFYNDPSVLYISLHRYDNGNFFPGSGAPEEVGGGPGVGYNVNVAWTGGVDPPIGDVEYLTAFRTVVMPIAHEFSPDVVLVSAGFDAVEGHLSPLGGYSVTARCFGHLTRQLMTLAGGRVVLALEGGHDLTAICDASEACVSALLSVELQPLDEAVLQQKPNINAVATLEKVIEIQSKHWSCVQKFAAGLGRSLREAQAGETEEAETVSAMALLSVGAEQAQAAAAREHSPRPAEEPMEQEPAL

For `O=C(CCCCCc1c[nH]c2ccccc12)NO`, the IC50 in [1] was found to be 15 µM; in test [2], 22 µM.

As to `O=C(CCCCCC(c1c[nH]c2cccc(F)c12)c1c[nH]c2cccc(F)c12)NO`, the IC50 is 0.4 µM in test [1] and 0.7 µM in [2].

In the case of `O=C(CCCCC(c1c[nH]c2ccccc12)c1c[nH]c2ccccc12)NO`, the concentration for half-maximal inhibition (IC50) in test [1] came out at 5.8 µM; in test [2], 5.2 µM.

With `CN(O)C(=O)CCCCCC(c1c[nH]c2ccccc12)c1c[nH]c2ccccc12`, the IC50 in [1] and in test [2] was > 20 µM each time.

As to `O=C(CCCCCCC(c1c[nH]c2ccccc12)c1c[nH]c2ccccc12)NO`, the IC50 in [1] came to 3.5 µM; in [2], 2.7 µM.

With `Cc1[nH]c2ccccc2c1C(CCCCCC(=O)NO)c1c(C)[nH]c2ccccc12`, the IC50 in test [1] worked out at 3.2 µM; in test [2] it was 4.3 µM.

As to `O=C(CCCCCC(c1cc2ccccc2[nH]1)c1c[nH]c2ccccc12)NO` (stereo not drawn), the IC50 in test [1] was determined as 0.84 µM; in test [2], 0.82 µM.

Consider `Cn1cc(C(CCCCCC(=O)NO)c2cn(C)c3ccccc23)c2ccccc21`, for which the results for the IC50 in test [1] and in test [2] were 6.6 µM and 8.8 µM, respectively.

Turning to `O=C(CCC(c1c[nH]c2ccccc12)c1c[nH]c2ccccc12)NO`, the IC50 in [1] and in test [2] was > 20 µM each time.

In the case of `Cc1ccc2[nH]cc(C(CCCCCC(=O)NO)c3c[nH]c4ccc(C)cc34)c2c1`, the figures for the IC50 in [1] and in test [2] were 0.27 µM and 0.51 µM, respectively.

Take `Cc1[nH]c2ccccc2c1C(c1ccc(/C=C/C(=O)NO)cc1)c1c(C)[nH]c2ccccc12`: the half-inhibitory concentration (IC50) in test [1] and in test [2] was > 20 µM each time.

`O=C(CCCC(c1c[nH]c2ccccc12)c1c[nH]c2ccccc12)NO`: the IC50 in test [1] and in test [2] was > 20 µM in each case.

As to `Nc1ccccc1NC(=O)CCCCCC(c1c[nH]c2ccccc12)c1c[nH]c2ccccc12`, the IC50 is 73 µM in test [3]; 50 µM in [4]; 28 µM in test [5]; 0.26 µM in test [6]; 16.5 µM in [1]; 5.8 µM in [7]. For the same compound, the half-maximal inhibitory concentration (IC50) was 1.1 µM in test [8]; > 20 µM in test [2]; 74 µM in test [9]; 150 µM in [10]; 21 µM in [11].

For `O=C(CCCCCC(c1c[nH]c2ccccc12)c1c[nH]c2ccccc12)NO`, the IC50 was 0.87 µM in [3]; 0.64 µM in test [4]; 0.59 µM in test [5]; 0.006 µM in test [12]; 0.35 µM in [6]; 0.6 µM in test [1]. Besides, the IC50 was 0.43 µM in test [7]; 2 µM in test [8]; 1.2 µM in test [2]; 0.24 µM in [9]; 1.3 µM in test [10]; 0.73 µM in [11].

As for `O=C(CCCCCC(c1c[nH]c2ccc([N+](=O)[O-])cc12)c1c[nH]c2ccc([N+](=O)[O-])cc12)NO`, the IC50 is 0.25 µM in test [3]; 0.15 µM in test [4]; 0.14 µM in test [5]; 0.02 µM in [12]; 0.018 µM in test [6]; 1.2 µM in [1]. In addition, the half-inhibitory concentration (IC50) in test [8] turned out to be 0.59 µM; in test [2], 3.2 µM; in test [9] it was 0.6 µM; in [10], 0.22 µM; in test [11], 0.14 µM.

With `CCc1cccc2c(C(CCCCCC(=O)NO)c3c[nH]c4c(CC)cccc34)c[nH]c12`, the half-inhibitory concentration (IC50) in test [1] amounted to 3.5 µM; in test [2] it was 4.8 µM.

As for `CN(O)C(=O)CCCCCC(c1cn(C)c2ccccc12)c1cn(C)c2ccccc12`, the half-inhibitory concentration (IC50) in [1] and in test [2] was > 20 µM in each case.

As to `COc1cccc2c(C(CCCCCC(=O)NO)c3c[nH]c4c(OC)cccc34)c[nH]c12`, the IC50 came out at 0.24 µM in test [3]; 0.34 µM in [4]; 0.311 µM in test [5]; 0.0026 µM in [12]; 0.023 µM in test [6]; 0.41 µM in test [1]. Also, the IC50 in [8] came to 0.44 µM; in [2], 0.55 µM; in test [9], 0.18 µM; in [10], 0.22 µM; in [11], 0.083 µM.

In general, IC50 refers to the concentration needed to halve the response being measured. Low values mean greater potency in that assay, high ones weaker potency in that assay.
